Results: ChEMBL document CHEMBL5303300, “EUbOPEN Chemogenomics Library - Multiplex” (2023)
Several values for one entry are separate records, joined by “and”; a condition that tells them apart may be missing. Equal values may be shown once.

Experiments:
Type in all cases: toxicity, cell-based
[1] = test system: U2OS; experiment: Multiplex assay against U2OS; settings: human, number of replicates 2
Procedure, shortened: (§1)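 Live cells were stained at seeding with Hoechst33342, BioTracker Green Microtubule Cytoskeleton Dye, MitoTracker Red and Annexin V Alexa Fluor 680, then imaged on a CQ1 microscope at 37°C and 5% CO2 after compound addition. CellPathfinder machine-learning gating split cells into Hoechst high-intensity objects or normal cells. Normal cells were split into healthy, pyknosed or fragmented nuclei, and pyknosed cells into mitotic or apoptotic. Tubulin, mitochondrial-mass and membrane-permeability phenotypes are per cents of healthy-nucleus cells.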

[2] = test system: Fibroblast; experiment: Multiplex assay against human fibroblast; settings: number of replicates 2; procedure, shortened: as §1
[3] = test system: HEK-293T; experiment: Multiplex assay against HEK293T; settings: human, number of replicates 2; procedure, shortened: as §1
[4] = 12 h, 1 µM, compound concentration 1 uM
[5] = 12 h, 10 µM, compound concentration 10 uM
[6] = 24 h, 1 µM, compound concentration 1 uM
[7] = 24 h, 10 µM, compound concentration 10 uM
[8] = 48 h, 1 µM, compound concentration 1 uM
[9] = 48 h, 10 µM, compound concentration 10 uM

## CCc1cnn2c(NCc3ccc[n+]([O-])c3)cc(N3CCCCC3CCO)nc12 (stereo not drawn)
[1]; [4]
  Population Apoptotic (%): 58% and 91%
  Population Healthy Nuclei (%): 22% and 40%
  Population Hoechst High Intensity Objects (%): 0%
  Population Membrane Permeable-Phenotype (%): 25% and 12%
  Population Mitochondria Different-Phenotype (%): 12% and 2%
  Population Normal (%): 100%
  Population Pyknosed Nuclei (%): 34% and 49%
  Population Tubulin-Different-Phenotype (%): 75% and 86%
[1]; [5]
  Population Apoptotic (%): 78% and 66%
  Population Fragmented Nuclei (%): 17% and 14%
  Population Healthy Nuclei (%): 40% and 47%
  Population Hoechst High Intensity Objects (%): 0%
  Population Mitochondria Different-Phenotype (%): 11% and 0%
  Population Mitotic Cells (%): 21% and 33%
  Population Normal (%): 100%
  Population Pyknosed Nuclei (%): 42% and 38%
  Population Tubulin-Different-Phenotype (%): 44% and 76%
[1]; [6]
  Population Apoptotic (%): 100%
  Population Healthy Nuclei (%): 20% and 30%
  Population Hoechst High Intensity Objects (%): 0% and 1%
  Population Membrane Permeable-Phenotype (%): 20% and 10%
  Population Mitotic Cells (%): 0%
  Population Normal (%): 100% and 98%
  Population Pyknosed Nuclei (%): 32% and 53%
  Population Tubulin-Different-Phenotype (%): 100% and 82%
[1]; [7]
  Population Apoptotic (%): 87% and 82%
  Population Fragmented Nuclei (%): 14% and 12%
  Population Healthy Nuclei (%): 34% and 33%
  Population Hoechst High Intensity Objects (%): 4% and 1%
  Population Membrane Permeable-Phenotype (%): 6% and 10%
  Population Mitochondria Different-Phenotype (%): 6% and 8%
  Population Mitotic Cells (%): 12% and 17%
  Population Normal (%): 95% and 98%
  Population Pyknosed Nuclei (%): 51% and 53%
  Population Tubulin-Different-Phenotype (%): 43% and 63%
[1]; [8]
  Population Apoptotic (%): 100% and 97%
  Population Healthy Nuclei (%): 25% and 16%
  Population Hoechst High Intensity Objects (%): 0% and 3%
  Population Membrane Permeable-Phenotype (%): 12% and 31%
  Population Mitochondria Different-Phenotype (%): 25% and 21%
  Population Mitotic Cells (%): 0% and 2%
  Population Normal (%): 100% and 96%
  Population Pyknosed Nuclei (%): 28% and 74%
  Population Tubulin-Different-Phenotype (%): 75% and 100%
[1]; [9]
  Population Apoptotic (%): 95% and 82%
  Population Fragmented Nuclei (%): 10% and 19%
  Population Healthy Nuclei (%): 18% and 11%
  Population Hoechst High Intensity Objects (%): 1%
  Population Mitochondria Different-Phenotype (%): 45% and 33%
  Population Normal (%): 98%
  Population Pyknosed Nuclei (%): 71% and 68%
  Population Tubulin-Different-Phenotype (%): 81% and 83%
[2]; [4]
  Population Apoptotic (%): 35% and 55%
  Population Fragmented Nuclei (%): 7% and 13%
  Population Healthy Nuclei (%): 73% and 62%
  Population Hoechst High Intensity Objects (%): 0%
  Population Membrane Permeable-Phenotype (%): 3% and 4%
  Population Mitochondria Different-Phenotype (%): 1% and 0%
  Population Mitotic Cells (%): 65% and 44%
  Population Normal (%): 100%
  Population Pyknosed Nuclei (%): 19% and 23%
  Population Tubulin-Different-Phenotype (%): 13% and 9%
  Total Cell Count: 209 and 219
[2]; [5]
  Population Apoptotic (%): 42% and 55%
  Population Fragmented Nuclei (%): 6% and 7%
  Population Healthy Nuclei (%): 75%
  Population Hoechst High Intensity Objects (%): 0%
  Population Membrane Permeable-Phenotype (%): 5% and 7%
  Population Mitochondria Different-Phenotype (%): 2% and 3%
  Population Mitotic Cells (%): 57% and 44%
  Population Normal (%): 99% and 100%
  Population Pyknosed Nuclei (%): 17% and 16%
  Population Tubulin-Different-Phenotype (%): 31% and 26%
  Total Cell Count: 191 and 174
[2]; [6]
  Population Apoptotic (%): 59% and 63%
  Population Fragmented Nuclei (%): 9% and 13%
  Population Healthy Nuclei (%): 68% and 67%
  Population Hoechst High Intensity Objects (%): 0%
  Population Membrane Permeable-Phenotype (%): 7% and 3%
  Population Mitochondria Different-Phenotype (%): 2% and 0%
  Population Mitotic Cells (%): 40% and 36%
  Population Normal (%): 100%
  Population Pyknosed Nuclei (%): 22% and 19%
  Population Tubulin-Different-Phenotype (%): 18% and 10%
  Total Cell Count: 188 and 213
[2]; [7]
  Population Apoptotic (%): 68% and 52%
  Population Fragmented Nuclei (%): 8% and 9%
  Population Healthy Nuclei (%): 77% and 75%
  Population Hoechst High Intensity Objects (%): 0%
  Population Membrane Permeable-Phenotype (%): 10% and 4%
  Population Mitochondria Different-Phenotype (%): 2% and 6%
  Population Mitotic Cells (%): 32% and 48%
  Population Normal (%): 100%
  Population Pyknosed Nuclei (%): 13% and 15%
  Population Tubulin-Different-Phenotype (%): 43% and 38%
  Total Cell Count: 181 and 162
[2]; [8]
  Population Apoptotic (%): 65% and 64%
  Population Fragmented Nuclei (%): 9% and 12%
  Population Healthy Nuclei (%): 55% and 61%
  Population Hoechst High Intensity Objects (%): 0%
  Population Membrane Permeable-Phenotype (%): 8% and 9%
  Population Mitochondria Different-Phenotype (%): 0% and 3%
  Population Mitotic Cells (%): 34% and 35%
  Population Normal (%): 100% and 99%
  Population Pyknosed Nuclei (%): 35% and 26%
  Population Tubulin-Different-Phenotype (%): 15% and 17%
  Total Cell Count: 188 and 216
[2]; [9]
  Population Apoptotic (%): 73% and 63%
  Population Fragmented Nuclei (%): 11% and 6%
  Population Healthy Nuclei (%): 63%
  Population Hoechst High Intensity Objects (%): 0%
  Population Membrane Permeable-Phenotype (%): 14% and 20%
  Population Mitochondria Different-Phenotype (%): 1% and 4%
  Population Mitotic Cells (%): 26% and 36%
  Population Normal (%): 100% and 99%
  Population Pyknosed Nuclei (%): 25% and 29%
  Population Tubulin-Different-Phenotype (%): 43% and 41%
  Total Cell Count: 179 and 149
[3]; [4]
  Population Apoptotic (%): 70% and 62%
  Population Fragmented Nuclei (%): 3% and 2%
  Population Healthy Nuclei (%): 83% and 90%
  Population Hoechst High Intensity Objects (%): 9% and 7%
  Population Membrane Permeable-Phenotype (%): 0% and 1%
  Population Mitochondria Different-Phenotype (%): 47% and 51%
  Population Mitotic Cells (%): 29% and 37%
  Population Normal (%): 90% and 92%
  Population Pyknosed Nuclei (%): 12% and 7%
  Population Tubulin-Different-Phenotype (%): 70% and 75%
  Total Cell Count: 349 and 339
[3]; [5]
  Population Apoptotic (%): 52% and 86%
  Population Fragmented Nuclei (%): 3%
  Population Healthy Nuclei (%): 89% and 90%
  Population Hoechst High Intensity Objects (%): 13%
  Population Membrane Permeable-Phenotype (%): 2% and 1%
  Population Mitochondria Different-Phenotype (%): 59% and 57%
  Population Normal (%): 86%
  Population Pyknosed Nuclei (%): 7% and 6%
  Population Tubulin-Different-Phenotype (%): 86%
  Total Cell Count: 345 and 378
[3]; [6]
  Population Apoptotic (%): 74% and 68%
  Population Fragmented Nuclei (%): 3% and 2%
  Population Healthy Nuclei (%): 86%
  Population Hoechst High Intensity Objects (%): 10% and 11%
  Population Membrane Permeable-Phenotype (%): 1% and 0%
  Population Mitochondria Different-Phenotype (%): 60% and 52%
  Population Mitotic Cells (%): 25% and 31%
  Population Normal (%): 89% and 88%
  Population Pyknosed Nuclei (%): 10% and 11%
  Population Tubulin-Different-Phenotype (%): 70% and 67%
  Total Cell Count: 295 and 327
[3]; [7]
  Population Apoptotic (%): 47% and 79%
  Population Fragmented Nuclei (%): 4% and 3%
  Population Healthy Nuclei (%): 88%
  Population Hoechst High Intensity Objects (%): 18% and 17%
  Population Membrane Permeable-Phenotype (%): 0%
  Population Mitochondria Different-Phenotype (%): 70% and 67%
  Population Mitotic Cells (%): 52% and 20%
  Population Normal (%): 81% and 82%
  Population Pyknosed Nuclei (%): 6% and 8%
  Population Tubulin-Different-Phenotype (%): 83% and 85%
  Total Cell Count: 300 and 355
[3]; [8]
  Population Apoptotic (%): 68% and 80%
  Population Fragmented Nuclei (%): 4% and 3%
  Population Healthy Nuclei (%): 85% and 80%
  Population Hoechst High Intensity Objects (%): 11% and 13%
  Population Membrane Permeable-Phenotype (%): 0%
  Population Mitochondria Different-Phenotype (%): 71% and 75%
  Population Mitotic Cells (%): 32% and 19%
  Population Normal (%): 88% and 86%
  Population Pyknosed Nuclei (%): 10% and 16%
  Population Tubulin-Different-Phenotype (%): 74% and 67%
  Total Cell Count: 268 and 257
[3]; [9]
  Population Apoptotic (%): 43% and 68%
  Population Fragmented Nuclei (%): 1% and 5%
  Population Healthy Nuclei (%): 91% and 87%
  Population Hoechst High Intensity Objects (%): 19% and 20%
  Population Membrane Permeable-Phenotype (%): 1% and 0%
  Population Mitochondria Different-Phenotype (%): 74% and 73%
  Population Mitotic Cells (%): 56% and 31%
  Population Normal (%): 80% and 79%
  Population Pyknosed Nuclei (%): 6% and 7%
  Population Tubulin-Different-Phenotype (%): 83%
  Total Cell Count: 292 and 309
